This is a sample that favours compounds with a hit; in the whole collection about 4.6% have one here.
GPR7 antagonist = blocks human GPR7 receptor signaling | P48145 | GPR7-expressing cells, fluorescence antagonist assay | inhibition, % at 4.4 µM | 290,000 compounds, 1.1% hits | AID 1861; in the data active means inhibition above about 16%, passing the limit was not always enough;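 further: cells stimulated with the agonist NPW; 0% = agonist with vehicle and 100% = vehicle without agonist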
Target sequence (P48145 whole entry, looked up): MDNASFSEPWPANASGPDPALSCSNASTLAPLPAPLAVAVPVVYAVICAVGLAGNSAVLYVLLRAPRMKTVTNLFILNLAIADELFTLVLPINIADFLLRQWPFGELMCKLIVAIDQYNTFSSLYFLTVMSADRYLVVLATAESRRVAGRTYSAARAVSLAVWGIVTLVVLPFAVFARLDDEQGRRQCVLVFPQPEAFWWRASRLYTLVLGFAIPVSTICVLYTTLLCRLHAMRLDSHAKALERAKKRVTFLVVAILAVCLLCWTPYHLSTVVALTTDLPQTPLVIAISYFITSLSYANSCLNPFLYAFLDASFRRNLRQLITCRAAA
OX1R antag-1 = blocks the human orexin 1 receptor | AID 434989 | inhibition, % at 5 µM | O43613 | CHO/OX1R cells, Fluo-8 calcium fluorescence, orexin A | 330,000 compounds, 0.43% hits;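 active means inhibition above its plate's threshold, mean inhibition of all tested compounds on the plate plus 3 SD, cut at about 37% in these data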;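 further: 0% = orexin A challenge wells and 100% = SB-334867-A antagonist wells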
TAAR1 antagonist = antagonists of human TAAR1 | Q96RJ0 | CHO RD-HGA16 TAAR1, Fluo-8 calcium fluorescence, antagonist | inhibition, % at 3 µM | 360,000 compounds, 1.5% hits | AID 624466;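 active means inhibition above a per-plate cutoff, the mean inhibition of test compounds on that plate plus 3 SD, cut at about 49% in these data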;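 further: 0% = DMSO plus EC80 beta-PEA response and 100% = DMSO alone without agonist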
Target sequence (Q96RJ0 whole entry, looked up): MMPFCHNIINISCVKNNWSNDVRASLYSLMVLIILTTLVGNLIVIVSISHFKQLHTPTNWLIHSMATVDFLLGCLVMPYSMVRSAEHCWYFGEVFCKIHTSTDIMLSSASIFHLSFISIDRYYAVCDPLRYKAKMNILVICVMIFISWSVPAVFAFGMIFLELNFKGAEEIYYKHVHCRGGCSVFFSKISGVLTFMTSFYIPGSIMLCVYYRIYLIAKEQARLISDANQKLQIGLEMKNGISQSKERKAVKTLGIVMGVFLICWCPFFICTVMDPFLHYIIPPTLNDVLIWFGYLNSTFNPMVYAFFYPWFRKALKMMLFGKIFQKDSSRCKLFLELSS
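Material: CHO RD-HGA16 cells bearing hTAAR1; compound dosing: one-point dosing, 3 µM nominal final; schedule: dye loading 75 min at 37 °C, then 30 min room temperature; measured by: calcium fluorescence with Fluo-8; control set: vehicle and agonist controls; replication: n of 1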
TAAR1 ag = agonists of human TAAR1 | Q96RJ0 | CHO RD-HGA16 TAAR1, Fluo-8 calcium fluorescence; vehicle wells 0%, saturating PEA agonist 100% | activation, % at 3 µM | 360,000 compounds, 0.99% hits | AID 624467;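 active means activation above the mean activation of all test compounds in the run plus 3 SD, cut at about 38% in these data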
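Assay system – CHO-derived RD-HGA16 cells with stable Gα16 and human TAAR1 · Compound dosing – one-point dosing at 3 µM (nominal) · Incubation – 17-24 h seeding, 75 min 37 °C dye, 30 min RT · Measured by – kinetic Fluo-8 calcium fluorescence · Control set – DMSO vehicle as 0%, PEA at EC100 as 100% · Repeats – single well for each compound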
OX1R antag-2 = OX1R (human) antagonism; O43613; OX1R-expressing cells, FRET antagonist read-out; inhibition, % at 6.6 µM; 330,000 compounds, 1.8% hits; AID 485270; in the data active means inhibition mostly above about 38%, no sharp cut-off; inactive means mostly below about 40%;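 further: 0% = agonist challenge alone and 100% = reference antagonist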
CHO parental Ca = signal in parental CHO cells, OX1R antagonist counter-screen; parental CHO-K1, ATP-induced calcium, Fluo-8 fluorescence; inhibition, % at 5.6 µM; 330,000 compounds, 0.63% hits;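 active means inhibition above that plate's mean sample inhibition plus 3 SD, cut at about 26% in these data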;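 further: 0% = ATP-challenged DMSO wells and 100% = DMSO wells without ATP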
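Test system: parental CHO cells; detection: calcium-sensitive Fluo-8 fluorescence; evaluation: percent inhibition of calcium signal; also added: ATP as calcium-mobilizing challenge; repeats: one well per compound; control set: ATP-challenged DMSO wells low, unchallenged DMSO wells high; compound: single nominal dose of 5.6 µM per compound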
GPR7 antag conf = human GPR7 antagonism, confirmation assay | shares compounds with GPR7 antagonist | GPR7-expressing cells, calcium fluorescence antagonist mode | inhibition, % at 4.4 µM | 2,400 compounds, 52% hits | AID 1952; in the data active means inhibition above about 24%;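 further: stimulated with the GPR7 agonist NPW; 0% = agonist plus vehicle and 100% = vehicle alone without agonist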
MCHR1 antag = antagonizes human MCHR1, a GPR7 antagonist counter-screen; inhibition, % at 4.4 µM; 2,400 compounds, 62% hits; MCHR1-expressing cells, fluorescence antagonist assay; AID 2148; shares compounds with GPR7 antagonist; in the data active means inhibition above about 22%;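 further: 0% = vehicle with agonist and 100% = vehicle without agonist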
Starred values were filed as active, the others as inactive; nt = no result given.

SMILES	GPR7 antagonist	OX1R antag-1	TAAR1 antagonist	TAAR1 ag	OX1R antag-2	CHO parental Ca	GPR7 antag conf	MCHR1 antag
CC(C)Nc1ccc(Nc2ccnc3cc4ccccc4cc23)cc1	6	-11	1	1	38	-5	nt	nt
CCC(=O)c1ccc(OCC(=O)NCCC2=CCCCC2)c(OC)c1	24*	-29	2	0	8	-27	4	4
CC[N+](CC)(CC)CCOc1ccc(/C=C/c2ccccc2)cc1	nt	1	-2	15	13	3	nt	nt
CC(c1nnc(SCC(=O)N2CC(=O)Nc3ccccc32)n1Cc1ccccc1)N(C)C (configuration not stated)	0	-21	0	5	11	-17	nt	nt
CC(=Nc1ccc(O)cc1)c1sc2ccccc2c1O	-19	3	19	16	27	5	nt	nt
CCOC(=O)C1(CCOc2ccccc2)CCN(Cc2cccc(OC)c2OC)CC1	32*	-17	-3	5	22	37*	24*	54*
CCOc1ccc(-n2c(-c3ccccc3)c[n+]3c2CCCCC3)cc1	29*	0	5	-1	6	3	47*	45*
CCc1nc2c(OCc3ccccc3)cccn2c1N(C)C(C)=O	nt	nt	11	2	nt	nt	nt	nt
CC(C)NC(=O)COC(=O)c1ccc(Oc2ccccc2)cc1	28*	-8	10	6	18	2	6	35*
Cc1cccc2cc(C3CC(c4ccco4)=NN3S(C)(=O)=O)c(Cl)nc12 (configuration not stated)	22*	-6	-3	2	10	-17	2	12
COC(=O)CN1C(c2ccccc2)=Nc2ccc(Cl)cc2C1c1ccccc1 (configuration not stated)	28*	-17	-8	2	24	-26	4	23*
COc1ccc2c(c1)C(=O)C(=O)N2CC1COc2ccccc2O1 (configuration not stated)	31*	-6	26	-1	-7	-11	20	27*
Cc1cc(-c2cc(C(=O)Nc3ccccc3)on2)nc(NC2CCCC2)n1	nt	-13	nt	nt	17	-11	nt	nt
O=C(CCSc1nc(-c2ccco2)cc(C(F)(F)F)n1)NCCc1ccccc1	-8	-44	-15	1	19	-4	nt	nt
CC(=O)Oc1ccc(CN2C(=O)C(CCc3ccccc3)ON=C2c2cnccn2)cc1 (configuration not stated)	nt	nt	25	10	nt	nt	nt	nt
CCCCNC(=O)C1CCC(CNS(=O)(=O)c2cccc3nsnc23)CC1 (configuration not stated)	-10	-8	-23	11	41	-11	nt	nt
COC(=O)c1cc2c(c3c4cc(OC)ccc4n(S(=O)(=O)c4ccc(C)cc4)c13)C(=O)N(C)C2	nt	nt	-19	0	nt	nt	nt	nt
Cc1cccc(C(O)c2ncc(-c3ccc(Cl)cc3)[nH]2)c1C (configuration not stated)	nt	nt	-12	4	nt	nt	nt	nt
CC(=O)Nc1ccc(NC(=O)c2ccc(-c3c(C)noc3C)c3ccoc23)cc1	nt	nt	-7	6	nt	nt	nt	nt
O=C(CN1CCOc2ccccc21)NC1CCCCCCC1	25*	-19	3	1	16	-5	7	5
O=C(Nc1ccc(-n2ccc(C(F)(F)F)n2)cc1)Nc1cccc(Cl)c1	21*	57*	34	13	31	22	42*	71*
COc1cccc(Cn2cccc(NC(=O)Nc3cccc(C#N)c3)c2=O)c1	27*	-6	23	5	50	-16	26*	67*
CC1Cc2cc(S(=O)(=O)N3CCCC(C(=O)N4CCCCC4)C3)ccc2N1C(=O)C1CC1 (configuration not stated)	28*	-15	0	-1	6	-28	20	24*
O=C(COC(=O)c1cc([N+](=O)[O-])ccc1N1CCOCC1)NCc1ccc(Cl)cc1Cl	24*	-18	-4	0	50	-8	35*	36*
CCOc1ccccc1N=c1oc2cc(O)ccc2cc1C(=O)NCC1CCCO1 (configuration not stated)	29*	-3	29	7	5	-12	19	20
SMILES	GPR7 antagonist	OX1R antag-1	TAAR1 antagonist	TAAR1 ag	OX1R antag-2	CHO parental Ca	GPR7 antag conf	MCHR1 antag
COc1ccc2cc(C(=O)CS(=O)(=O)c3ccc(Cl)cc3)c(=O)oc2c1	nt	nt	6	1	nt	nt	nt	nt
N=c1c(C(=O)NCCc2ccccc2)cc2c(=O)n3ccccc3nc2n1Cc1ccco1	28*	-34	-12	-2	23	-30	52*	49*
COC(=O)c1c(NC(=O)CCl)sc(C(=O)N2CCOCC2)c1C	-10	-15	-17	2	14	-11	nt	nt
CC(C)[C@@H]1CC[C@@H](C)C[C@H]1OC(=O)C[n+]1cc(-c2ccc(Cl)cc2)n2c1CCCCC2	58*	9	-24	8	7	10	65*	83*
Cc1ccc(C(=O)N2CCCCC2)cc1S(=O)(=O)N1CCCCCC1	21*	-21	5	12	11	-5	25*	5
C/C(=N\NC(=O)CNC(=O)c1ccco1)c1ccc(Br)cc1	24*	-10	-19	0	16	9	18	10
CC(C)Cc1ccc(C(C)C(=O)Nc2ccccc2O)cc1 (configuration not stated)	69*	101*	92*	77*	29	82*	89*	94*
CC1(CCc2ccc3c(c2)OCO3)NCCc2c1[nH]c1ccccc21 (configuration not stated)	60*	-4	10	49*	6	13	39*	45*
O=C(NCCc1ccc(Cl)cc1)c1ccc(CS(=O)Cc2ccc(Cl)cc2)o1 (configuration not stated)	26	-27	26	3	5	-13	nt	nt
O=C1CCCC/C=C\C[C@H](CC(=O)N(CCO)Cc2ccccc2)C(=O)NC[C@H](c2ccccc2)O1	nt	-13	-5	4	9	-6	nt	nt
CCCC1NC(=O)c2cccnc2-n2c1nc1ccc(OC)cc1c2=O (configuration not stated)	nt	nt	-9	1	nt	nt	nt	nt
O=C(c1ccc(Cl)c(S(=O)(=O)N2CCCCCC2)c1)N1CCCCC1	nt	-5	15	28	16	9	nt	16
CC1CC(C)CN(C(=O)c2ccc(S(=O)(=O)N3CC(C)CC(C)C3)cc2)C1 (configuration not stated)	25*	-31	-2	-6	13	-20	24*	23*
O=S(=O)(c1cccs1)N1CCN(c2ccnc3cc(Cl)ccc23)CC1	5	-39	35	0	8	-14	nt	nt
COC(=O)c1c(C)[nH]c(C=O)c1-c1ccccc1	-13	-12	12	2	11	-12	nt	nt

Compound activity deposited in PubChem by The Scripps Research Institute Molecular Screening Center.
